Activity calls are given as the source filed them. No cut-off for these calls is given here.

For one data set, the target named is Beta-lactamase VIM-2 (Pseudomonas aeruginosa, UniProt Q9K2N0). Nature of the data set: Inhibition of Pseudomonas aeruginosa VIM2 expressed in Escherichia coli BL21(DE3) using fluorocillin as substrate preincubated for 10 mins followed by substrate addition measured after 20 mins by HTS assay.
In the next data set the test system is Bacteria. In words: Binding affinity to bacterial NDM-1 expressed in Escherichia coli BL21(DE3) assessed as Zn2+ stripping at. The method, boiled down: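 NDM-1 (8 μM final) in 50 mM HEPES pH 7.5 mixed with compound at 0–128 μM for 30 min. Then dialyzed 4 h against metal-free 50 mM HEPES pH 7.5. Residual Zn(II) measured by ICP-AES at 213.856 nm.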
Data set [1] is described as follows: Metal chelating activity assessed as Co2+-compound complex formation at 1 equiv by 1H NMR spectroscopic method. The data set is classed as functional. The method, boiled down: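 Apo-NDM-1 concentrated to ~1 mM and given 2 equivalents of CoCl2, in 50 mM HEPES, 150 mM NaCl, 10% D2O, pH 6.8. Compounds, from DMSO stocks of 50–100 mM, titrated in. 1H NMR spectra recorded at 292 K at 300.16 MHz.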

For data set [2], the target named is T1, Protein deacetylase HDAC6 (Homo sapiens) (UniProt Q9UBN7).
T1 sequence (whole entry): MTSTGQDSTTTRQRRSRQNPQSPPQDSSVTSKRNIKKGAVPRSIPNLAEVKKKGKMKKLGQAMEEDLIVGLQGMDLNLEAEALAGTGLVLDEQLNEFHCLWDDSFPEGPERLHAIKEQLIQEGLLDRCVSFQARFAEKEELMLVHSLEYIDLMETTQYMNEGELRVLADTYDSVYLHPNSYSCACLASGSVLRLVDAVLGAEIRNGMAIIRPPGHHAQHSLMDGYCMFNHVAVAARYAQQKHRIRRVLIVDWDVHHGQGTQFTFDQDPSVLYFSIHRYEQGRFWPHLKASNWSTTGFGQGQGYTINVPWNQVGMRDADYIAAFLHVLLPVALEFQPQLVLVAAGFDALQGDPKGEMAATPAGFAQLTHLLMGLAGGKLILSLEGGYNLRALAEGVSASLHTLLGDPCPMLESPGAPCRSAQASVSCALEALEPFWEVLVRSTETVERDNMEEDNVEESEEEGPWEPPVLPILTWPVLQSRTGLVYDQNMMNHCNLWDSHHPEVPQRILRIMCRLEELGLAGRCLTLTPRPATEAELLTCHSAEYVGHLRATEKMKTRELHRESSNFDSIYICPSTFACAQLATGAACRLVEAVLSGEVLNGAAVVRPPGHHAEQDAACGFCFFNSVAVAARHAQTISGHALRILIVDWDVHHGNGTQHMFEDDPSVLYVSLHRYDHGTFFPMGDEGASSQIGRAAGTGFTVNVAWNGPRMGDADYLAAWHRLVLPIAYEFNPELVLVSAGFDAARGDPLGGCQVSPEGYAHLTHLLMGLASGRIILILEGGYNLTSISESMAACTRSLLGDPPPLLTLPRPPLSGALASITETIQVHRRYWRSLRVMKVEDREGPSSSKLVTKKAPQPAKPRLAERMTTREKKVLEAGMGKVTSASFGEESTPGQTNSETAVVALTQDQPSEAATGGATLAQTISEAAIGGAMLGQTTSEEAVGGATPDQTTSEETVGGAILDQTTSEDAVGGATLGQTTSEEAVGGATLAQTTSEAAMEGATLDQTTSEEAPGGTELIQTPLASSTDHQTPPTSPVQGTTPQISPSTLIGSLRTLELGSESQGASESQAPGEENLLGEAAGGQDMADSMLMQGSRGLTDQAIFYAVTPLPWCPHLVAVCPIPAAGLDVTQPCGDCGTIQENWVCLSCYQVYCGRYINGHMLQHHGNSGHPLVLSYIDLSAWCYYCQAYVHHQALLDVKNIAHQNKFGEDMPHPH
Nature of the data set: Inhibition of full length human N-terminal GST-tagged HDAC6 expressed in baculovirus infected sf9 cells at 50 to 100 uM using HDAC substrate 3 preincubated for 5 mins followed by substrate addition measured after 30 mins by fluorescence assay. Summed up: (§1)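 Inhibitor pre-incubated 5 min, then HDAC substrate 3 (20 μM) added, 30 min at 37 °C. Developer added for 15 min at room temperature; fluorescence read at ex/em 360/460 nm. Activity relative to no-inhibitor wells, with 200 μM SAHA as 0%. Run in triplicate.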

Data set [3] addresses Metallo-beta-lactamase type 2 (Serratia marcescens, UniProt P52699). In words: Inhibition of Serratia marcescens IMP1 expressed in Escherichia coli BL21(DE3) using fluorocillin as substrate preincubated for 10 mins followed by substrate addition measured after 20 mins by HTS assay.
The target in data set [4] is Metallo-beta-lactamase type 2 (Klebsiella pneumoniae) (UniProt C7C422). In words: Inhibition of NDM1 in Klebsiella pneumoniae isolate Pd1.50 assessed as potentiation of imipenem-induced antibacterial activity by measuring imipenem MIC at 100 mg/L after 18 to 20 hrs by broth microdilution assay (reference value: 8 mg/L). (In general: In broth dilution the organism is exposed to a series of concentrations in liquid medium.)

Data set [5] has the same target. Nature of the data set: Inhibition of NDM1 in Klebsiella pneumoniae isolate Pd1.54 assessed as potentiation of imipenem-induced antibacterial activity by measuring imipenem MIC at 100 mg/L after 18 to 20 hrs by broth microdilution assay (reference value: 8 mg/L).
Data set [6] has as its system Klebsiella pneumoniae. In words: Effect on growth of Klebsiella pneumoniae isolate Pd1.53 at 100 mg/L after 18 to 20 hrs by broth microdilution assay. The method, boiled down: (§2)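 Mueller-Hinton broth microdilution per CLSI, triplicate. blaNDM-1 clinical isolates grown from OD600 0.1 to 0.224 (~1–2 × 10^8 CFU/mL), diluted 3 μL into 4997 μL MH, and 100 μL added to 100 μL of compound (100 mg/L) alone. Incubated 37 °C for 18–20 h, then scored for growth.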

Data set [7] is described as follows: Selectivity ratio of compound effect for inhibition of bacterial MBP-fused NDM1 expressed in Escherichia coli BL21(DE3) to compound effect for inhibition of human MMP2 (Tyr110 to Asp452 residues) expressed in yeast.
The target in data set [8] is T1, Protein deacetylase HDAC6 (Homo sapiens). In words: Inhibition of full length human N-terminal GST-tagged HDAC6 expressed in baculovirus infected sf9 cells at 10 uM using HDAC substrate 3 preincubated for 5 mins followed by substrate addition measured after 30 mins by fluorescence assay. The method, boiled down: as §1
The subject of data set [9] is Escherichia coli. In words: Effect on growth of Escherichia coli isolate Ah8.75 at 100 mg/L after 18 to 20 hrs by broth microdilution assay. Summed up:
as §2

The test system of data set [10] is Klebsiella pneumoniae. Nature of the data set: Effect on growth of Klebsiella pneumoniae isolate Pd1.49 at 100 mg/L after 18 to 20 hrs by broth microdilution assay. The method, boiled down:
as §2

The test system of data set [11] is Escherichia coli. Nature of the data set: Inhibition of NDM1 in Escherichia coli isolate Ch8.69 assessed as potentiation of imipenem-induced antibacterial activity by measuring imipenem MIC at 100 mg/L after 18 to 20 hrs by broth microdilution assay (reference value: 4 mg/L).

Sequence of Metallo-beta-lactamase type 2 (Klebsiella pneumoniae) (C7C422 whole entry): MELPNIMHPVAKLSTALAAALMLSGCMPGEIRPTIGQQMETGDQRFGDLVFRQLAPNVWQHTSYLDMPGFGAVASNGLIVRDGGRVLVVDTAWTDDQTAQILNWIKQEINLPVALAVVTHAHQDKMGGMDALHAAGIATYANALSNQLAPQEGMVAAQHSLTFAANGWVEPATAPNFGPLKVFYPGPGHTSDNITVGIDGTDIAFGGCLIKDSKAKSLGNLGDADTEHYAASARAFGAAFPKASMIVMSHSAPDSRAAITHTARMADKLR
Sequence of Metallo-beta-lactamase type 2 (P52699 whole entry): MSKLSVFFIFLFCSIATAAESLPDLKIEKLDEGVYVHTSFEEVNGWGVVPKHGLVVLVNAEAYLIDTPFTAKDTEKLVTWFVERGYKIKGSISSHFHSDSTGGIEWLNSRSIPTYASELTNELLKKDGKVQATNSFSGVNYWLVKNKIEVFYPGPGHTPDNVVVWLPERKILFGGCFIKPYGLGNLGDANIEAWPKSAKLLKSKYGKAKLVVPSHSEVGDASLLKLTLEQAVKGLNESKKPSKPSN

By IC50 is commonly meant the concentration needed to halve the response being measured. High values mean a need for much substance, low ones inhibition by little substance. By inhibition is commonly meant the change of the read-out against control, counted positive when it falls. Regarding `Nc1cccc(-c2cc(C(=O)O)nc(C(=O)O)c2)c1`, the IC50 was 210 nM against Beta-lactamase VIM-2 and 240 nM in data set [3]. Besides, the result with Bacteria was inactive. Further, the outcome in data set [1] was Active. In [2], this molecule had an inhibition below 50%. For the same molecule, the MIC (in data set [4]; in [5]; with Escherichia coli [11]) was 0.5 µg/mL in each case. Moreover, the Activity entry with Klebsiella pneumoniae [6], in the data set on Escherichia coli [9] and in the data set on Klebsiella pneumoniae [10] was “Non-Toxic” in each case. Further, in data set [7], the Selectivity ratio fell in the range of 100 to 1000. In addition, the inhibition entry in data set [8] was “inactive”.

For the origin of these results see ChEMBL document CHEMBL4017500 (J Med Chem, 2017).
